{"source": "paper PMC3361572", "about": "(Chemistry & biology, 2012)", "key": {"ABHD6 [1]": {"biological_target": "T1, ABHD6 (Mus musculus, UniProt Q8R2Y0)", "T1 sequence (Q8R2Y0 1-336)": "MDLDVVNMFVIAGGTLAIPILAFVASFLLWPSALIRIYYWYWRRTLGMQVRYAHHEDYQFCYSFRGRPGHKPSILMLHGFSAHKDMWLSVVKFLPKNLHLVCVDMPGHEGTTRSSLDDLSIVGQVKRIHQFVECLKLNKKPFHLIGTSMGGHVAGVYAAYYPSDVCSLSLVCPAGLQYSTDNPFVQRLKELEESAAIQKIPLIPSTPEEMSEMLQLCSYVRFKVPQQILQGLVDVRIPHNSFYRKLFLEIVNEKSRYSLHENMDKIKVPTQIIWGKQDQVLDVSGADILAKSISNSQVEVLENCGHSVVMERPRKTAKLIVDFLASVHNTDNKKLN", "assay": "competitive ABPP, mouse brain membrane proteome", "format": "biochemical", "conditions": "mouse brain serine hydrolase activities, full ABPP gel", "how_it_was_run": "(§1)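 Brain (mouse or rat) or mouse lung proteomes were preincubated with the test compound, then treated with the serine hydrolase probe FP-Rh. Samples were separated by SDS-PAGE and read by in-gel fluorescence scanning. Inhibition was taken as reduced FP-Rh labelling of MAGL, ABHD6, FAAH or CES bands, and IC50 values were calculated from quantified gel bands. Three independent experiments.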"}, "ABHD6 [2]": {"biological_target": "T2, ABHD6 (Rattus norvegicus, UniProt Q5XI64)", "T2 sequence (Q5XI64 1-337)": "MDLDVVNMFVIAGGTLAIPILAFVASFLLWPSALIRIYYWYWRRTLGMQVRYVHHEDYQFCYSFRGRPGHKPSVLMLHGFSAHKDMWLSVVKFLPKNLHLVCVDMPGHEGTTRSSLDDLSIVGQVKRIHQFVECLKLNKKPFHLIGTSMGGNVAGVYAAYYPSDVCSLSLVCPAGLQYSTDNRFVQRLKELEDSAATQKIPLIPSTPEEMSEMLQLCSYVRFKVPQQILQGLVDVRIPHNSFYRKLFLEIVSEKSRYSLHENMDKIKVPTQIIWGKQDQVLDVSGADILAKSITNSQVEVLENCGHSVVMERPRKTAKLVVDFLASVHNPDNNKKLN", "assay": "competitive ABPP, rat brain membrane proteome", "format": "biochemical", "conditions": "rat brain serine hydrolase activities, full ABPP gel", "how_it_was_run": "as §1"}, "MAGL [3]": {"biological_target": "T3, MAGL (Mus musculus, UniProt O35678)", "T3 sequence (O35678 1-303)": "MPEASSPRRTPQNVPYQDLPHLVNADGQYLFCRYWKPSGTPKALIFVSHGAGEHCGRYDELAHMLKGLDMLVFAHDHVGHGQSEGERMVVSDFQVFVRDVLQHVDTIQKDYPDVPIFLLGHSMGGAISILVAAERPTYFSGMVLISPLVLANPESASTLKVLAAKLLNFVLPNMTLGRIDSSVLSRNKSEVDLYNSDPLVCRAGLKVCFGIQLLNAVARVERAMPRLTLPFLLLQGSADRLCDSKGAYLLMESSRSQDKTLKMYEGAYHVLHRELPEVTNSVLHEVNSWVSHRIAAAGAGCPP", "assay": "2-AG substrate assay in mouse brain proteomes", "format": "biochemical"}, "FAAH [4]": {"biological_target": "T4, FAAH (Mus musculus, UniProt O08914)", "T4 sequence (O08914 1-579)": "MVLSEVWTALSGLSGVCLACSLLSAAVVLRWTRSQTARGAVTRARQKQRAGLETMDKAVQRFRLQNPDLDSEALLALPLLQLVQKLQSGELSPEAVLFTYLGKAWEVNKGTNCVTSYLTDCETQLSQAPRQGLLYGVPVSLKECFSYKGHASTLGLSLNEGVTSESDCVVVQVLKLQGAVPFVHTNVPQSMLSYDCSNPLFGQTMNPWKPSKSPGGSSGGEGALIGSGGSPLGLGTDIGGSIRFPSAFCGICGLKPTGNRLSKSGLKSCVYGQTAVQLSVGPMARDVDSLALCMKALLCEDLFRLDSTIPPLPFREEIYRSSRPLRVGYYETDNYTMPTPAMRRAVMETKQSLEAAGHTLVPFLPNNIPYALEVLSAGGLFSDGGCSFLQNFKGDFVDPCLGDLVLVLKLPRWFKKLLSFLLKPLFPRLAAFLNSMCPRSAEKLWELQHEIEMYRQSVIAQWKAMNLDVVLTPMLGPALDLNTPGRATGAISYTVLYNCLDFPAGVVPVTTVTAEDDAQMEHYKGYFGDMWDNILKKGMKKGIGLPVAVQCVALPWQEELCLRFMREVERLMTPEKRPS", "assay": "competitive ABPP of brain from inhibitor-treated mice", "format": "in vivo"}, "MAGL [5]": {"biological_target": "T3, MAGL", "assay": "2-AG hydrolytic activity of brain tissue from treated mice", "format": "in vivo", "conditions": "KML29-treated mice, 1–40 mg kg^−1 p.o."}, "[6]": {"test_system": "carboxylesterase (CES) enzymes", "assay": "gel-based ABPP of liver, lung and spleen from inhibitor-treated mice", "format": "in vivo, mouse"}, "FAAH [7]": {"biological_target": "T5, FAAH (Rattus norvegicus, UniProt P97612)", "T5 sequence (P97612 1-579)": "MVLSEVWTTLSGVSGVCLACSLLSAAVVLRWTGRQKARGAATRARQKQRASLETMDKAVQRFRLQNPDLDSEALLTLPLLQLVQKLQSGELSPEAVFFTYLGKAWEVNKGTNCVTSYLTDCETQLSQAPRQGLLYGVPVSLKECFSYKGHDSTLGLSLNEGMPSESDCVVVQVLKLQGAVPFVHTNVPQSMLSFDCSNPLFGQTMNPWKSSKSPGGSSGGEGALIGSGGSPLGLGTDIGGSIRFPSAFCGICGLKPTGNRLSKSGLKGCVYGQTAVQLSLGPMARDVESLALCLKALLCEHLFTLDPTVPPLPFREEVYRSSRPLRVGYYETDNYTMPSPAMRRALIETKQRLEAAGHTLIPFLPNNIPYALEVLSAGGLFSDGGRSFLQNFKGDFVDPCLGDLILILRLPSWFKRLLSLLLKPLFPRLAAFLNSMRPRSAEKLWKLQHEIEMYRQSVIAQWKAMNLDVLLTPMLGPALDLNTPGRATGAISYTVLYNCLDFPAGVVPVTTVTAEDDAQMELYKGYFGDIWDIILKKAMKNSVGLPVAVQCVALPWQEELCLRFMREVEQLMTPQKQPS", "assay": "competitive ABPP of brain from KML29-treated rats", "format": "in vivo", "conditions": "Wistar rats, 1–40 mg kg^−1 i.p., 4 h", "how_it_was_run": "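Wistar rats were injected i.p. with the test compound (1–40 mg kg−1) or vehicle. Vehicle was saline:emulphor:ethanol 18:1:1, with prolonged sonication and mild heating to dissolve. Rats were killed at 4 h. Brain, liver, lung and spleen proteomes were labelled with FP-Rh, separated by SDS-PAGE and scanned for in-gel fluorescence. Inhibition was scored as reduced probe labelling. n = 3 rats/group.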"}}, "data": [{"smiles": "O=C(OC(C(F)(F)F)C(F)(F)F)N1CCC(C(O)(c2ccc3c(c2)OCO3)c2ccc3c(c2)OCO3)CC1", "note": "[KML29]", "values": [{"measurement": "concentrations with inhibition of ABHD6", "setting": "ABHD6 [1]", "value": "> 1", "unit": "µM"}, {"measurement": "concentrations with inhibition of ABHD6", "setting": "ABHD6 [2]", "value": "> 1", "unit": "µM"}, {"measurement": "inhibition of 2-AG hydrolysis", "setting": "MAGL [3]", "value": "potent inhibitor of 2-AG hydrolysis"}, {"measurement": "brain FAAH inhibition, chronic dosing", "setting": "FAAH [4]; 40 mg kg^−1 p.o., six days", "value": "selectively inhibited MAGL without any effect on FAAH"}, {"measurement": "selectivity over brain FAAH", "setting": "FAAH [4]; all doses tested 1–40 mg kg^−1 p.o., 4 h", "value": "complete selectivity over FAAH"}, {"measurement": "selectivity for MAGL over FAAH during time course", "setting": "FAAH [4]; single oral dose 20 mg kg^−1, 24 h time course", "value": "complete selectivity for MAGL over FAAH"}, {"measurement": "residual MAGL activity in brain proteomes (substrate assay)", "setting": "MAGL [5]", "value": "dose-dependent inhibition of MAGL"}, {"measurement": "CES inhibition in peripheral tissues, chronic dosing", "setting": "[6]; 40 mg kg^−1 p.o., six days", "value": "minimal cross-reactivity with CES enzymes"}, {"measurement": "doses at which CES cross-reactivity (single ~70 kDa enzyme) was detected", "setting": "[6]; p.o., 4 h, peripheral tissues", "value": "20 to 40", "unit": "mg/kg"}, {"measurement": "cross-reactivity with brain FAAH", "setting": "FAAH [7]", "value": "without any detectable cross-reactivity"}]}]}
